Holding throughout (assay): UV-Vis spectral titration
What all share (assay type): binding

The target of data set [1] is CYP3A4 (Homo sapiens, UniProt P08684, F213S/S18F). An outline of the steps:
(§1)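 Human CYP3A4 (NF-14 construct, C-terminal pentahistidine tag, pCWori+ vector), wild type or F213 mutant, was incorporated into POPC Nanodiscs. The enzyme at 1-2 µM was titrated at 37 °C with test compound added in methanol (final methanol <1.5%), and UV-Vis spectra were read for the heme high-spin shift. Mixed titrations kept a fixed 1:12 steroid:second-substrate molar ratio.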

Data set [2] addresses CYP3A4 (Homo sapiens, UniProt P08684, S18F). An outline of the steps: as §1
Data set [3] has as its target CYP3A4 (Homo sapiens, UniProt P08684, F213A/S18F). A digest of the protocol:
as §1

In data set [4] the target is CYP3A4 (Homo sapiens, UniProt P08684, F213Y/S18F). A digest of the protocol: as §1
Chain of CYP3A4 (Homo sapiens, UniProt P08684, F213Y/S18F) (P08684 13-503 S18F/F213Y limits assumed): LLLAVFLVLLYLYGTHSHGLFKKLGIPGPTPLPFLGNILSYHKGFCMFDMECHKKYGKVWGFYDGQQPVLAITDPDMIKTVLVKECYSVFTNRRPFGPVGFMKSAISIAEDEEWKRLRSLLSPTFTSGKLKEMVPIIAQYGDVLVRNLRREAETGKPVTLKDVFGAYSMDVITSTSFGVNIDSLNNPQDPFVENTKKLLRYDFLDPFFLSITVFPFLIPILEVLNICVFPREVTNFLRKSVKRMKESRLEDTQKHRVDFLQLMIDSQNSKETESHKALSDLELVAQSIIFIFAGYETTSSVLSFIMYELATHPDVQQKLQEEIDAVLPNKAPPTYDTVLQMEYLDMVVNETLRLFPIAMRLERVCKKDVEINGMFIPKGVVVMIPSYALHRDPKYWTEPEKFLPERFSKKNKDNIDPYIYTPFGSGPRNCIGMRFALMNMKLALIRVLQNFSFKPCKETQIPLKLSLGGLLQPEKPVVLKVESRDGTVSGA

Drawing on PMC7003538 (Biochemistry, 2019), this text covers Kd for one compound.

Structures are written as SMILES.

In general, Kd refers to the constant that tells how readily two partners part at equilibrium. Higher therefore signals a looser complex.

Chain of CYP3A4 (Homo sapiens, UniProt P08684, F213S/S18F) (P08684 13-503 S18F/F213S limits assumed): as the sequence (P08684 13-503 S18F/F213Y limits assumed) above, with Y201S counted along it
Chain of CYP3A4 (Homo sapiens, UniProt P08684, S18F) (P08684 13-503 S18F limits assumed): as the sequence (P08684 13-503 S18F/F213Y limits assumed) above, with Y201F counted along it
Chain of CYP3A4 (Homo sapiens, UniProt P08684, F213A/S18F) (P08684 13-503 S18F/F213A limits assumed): as the sequence (P08684 13-503 S18F/F213Y limits assumed) above, with Y201A counted along it

As for `CC(=O)[C@H]1CC[C@H]2[C@@H]3CCC4=CC(=O)CC[C@]4(C)[C@H]3CC[C@]12C` [progesterone], the Kd came to 24.2 µM in data set [1], 31 µM in data set [2], 24.3 µM in data set [3] and 21.8 µM in data set [4].
